Screening results (PubChem)
CendR NRP1 mod – NRP-1/CendR interaction modulation; O14786; FAM-RPARPAR peptide binding to NRP-1, fluorescence polarization; inhibition, % at 25 µM; 360,000 tested, 0.85% active;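 active = inhibition or corrected inhibition above about 18%, plus a signal ratio from 0.5 to 1.5, limit read from the data, passing the limit was not always enough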
ARFGAP1 inhibitor – inhibitors of rat ARFGAP1; Q62848; Arfgap1-stimulated ARF1 GTP hydrolysis, GDP FP detection; inhibition, % at 16.5 µM; 360,000 tested, 0.26% active;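 active = inhibition above a per-plate limit, mean inhibition of low control wells plus 3 SD, cut at about 25% in these data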;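 also: 0% = DMSO wells with enzyme and 100% = wells lacking Arfgap1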
Target sequence (Q62848 1-136 limits assumed): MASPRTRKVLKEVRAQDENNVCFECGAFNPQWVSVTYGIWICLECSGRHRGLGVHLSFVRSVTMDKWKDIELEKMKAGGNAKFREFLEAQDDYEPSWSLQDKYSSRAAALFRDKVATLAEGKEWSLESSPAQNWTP
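Assay system: purified rat His6-Arfgap1 residues 1-136 (GAP domain); Reagent: human Δ17 ARF1 bound to GTP; Dosing: 16.5 µM single point, 1.26% DMSO; Times: GTP hydrolysis reaction 2 h at 25 °C; Signal: FP, GDP Alexa 633 tracer displaced from anti-GDP antibody, 620/688 nm; Measure: % inhibition from polarization.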
V-ATPase pHluor – yeast V-ATPase proton transport regulation by pHLuorin; S. cerevisiae, pHLuorin cytosolic pH fluorescence; response, % at 10 µM; 350,000 tested, 0.37% active; in the data active = response mostly above about 7.3%, no sharp cut-off; inactive = mostly below about 5.4%; also: actives read high
ASAP1 GAP inh – inhibitors of human ASAP1 ArfGAP activity | Q9ULH1 | 360,000 tested, 0.19% active | inhibition, % at 16.5 µM | ASAP1-stimulated ARF1 GTP hydrolysis, GDP FP detection; in the data active = inhibition above about 25%;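 also: 0% = vehicle with enzyme and substrate and 100% = no enzyme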
Target sequence (Q9ULH1 325-724 limits assumed): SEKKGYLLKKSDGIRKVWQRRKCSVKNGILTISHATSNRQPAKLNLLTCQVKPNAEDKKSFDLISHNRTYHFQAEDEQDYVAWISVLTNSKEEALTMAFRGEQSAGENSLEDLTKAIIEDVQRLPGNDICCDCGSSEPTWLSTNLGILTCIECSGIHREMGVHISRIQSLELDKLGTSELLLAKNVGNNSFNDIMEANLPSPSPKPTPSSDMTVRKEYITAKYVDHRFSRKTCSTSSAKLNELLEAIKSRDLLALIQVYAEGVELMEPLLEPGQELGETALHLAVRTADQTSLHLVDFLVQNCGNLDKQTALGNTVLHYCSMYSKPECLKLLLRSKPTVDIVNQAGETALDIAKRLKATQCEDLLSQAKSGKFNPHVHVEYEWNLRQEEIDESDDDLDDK
Exocytosis inh – blocks lytic granule exocytosis; 360,000 tested, 0.66% active; TALL-104 LAMP-1 surface exposure, flow cytometry; cells stimulated with thapsigargin and PMA; inhibition, % at 10 µM;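 active = inhibition above about 55%, limit read from the data; inconclusive = no clear call, values can overlap the other calls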
Starred values were filed as active, the others as inactive. Shown are actives, neighbours in structure and some others; about 2.2% of the full set was active somewhere.

Results for O=[N+]([O-])c1ccc2c(c1)CO[C@]21O[C@H](CCO)C[C@H](O)[C@H]1O ?
ARFGAP1 inhibitor: 7.2; ASAP1 GAP inh: -5.8

What do the screens show for `N#CCCN(CCC#N)S(=O)(=O)c1ccc(C(=O)Nc2nnc(C3=COCCO3)o2)cc1`?
CendR NRP1 mod: 7.6; ARFGAP1 inhibitor: 16.5; V-ATPase pHluor: 3.9; ASAP1 GAP inh: 0.7; Exocytosis inh: -0.2

What do the screens show for `O=C(NS(=O)(=O)c1cccc(F)c1)[C@H]1O[C@@H](n2ccc(=O)[nH]c2=O)[C@H](O)[C@@H]1O`?
ARFGAP1 inhibitor: -0.8; ASAP1 GAP inh: -2.8

What do the screens show for `CCCCn1c(N2CCCC2)nc2c1c(=O)[nH]c(=O)n2C`?
CendR NRP1 mod: -1.3; ARFGAP1 inhibitor: -6.1; V-ATPase pHluor: -3.4; ASAP1 GAP inh: -15.9; Exocytosis inh: 1.5

How did O=C(CN1C(=O)NC2(CCCC2)C1=O)Nc1ccc(OC(F)(F)F)cc1 do in these assays?
CendR NRP1 mod: 1.0; ARFGAP1 inhibitor: 8.2; V-ATPase pHluor: -0.7; ASAP1 GAP inh: -3.0; Exocytosis inh: -6.8

How did O=C(Nc1ccc(-c2nc3ccccc3o2)cc1)c1ccc2c(c1)OCO2 do in these assays?
CendR NRP1 mod: -7.3; ARFGAP1 inhibitor: 4.4; V-ATPase pHluor: -2.3; ASAP1 GAP inh: 10.2; Exocytosis inh: -0.6

Results for O=C(Oc1ccccc1/C=C\C(=O)c1cc2ccccc2o1)c1ccccc1 ?
CendR NRP1 mod: -7.7; ARFGAP1 inhibitor: -9.7; V-ATPase pHluor: -4.1; ASAP1 GAP inh: 10.1; Exocytosis inh: 61.1*

How did Cc1ccc(NC(=O)COc2ccc(Br)cc2CO)cc1S(=O)(=O)N1CCOCC1 do in these assays?
CendR NRP1 mod: 4.5; ARFGAP1 inhibitor: 8.8; V-ATPase pHluor: 1.0; ASAP1 GAP inh: 2.4; Exocytosis inh: 19.9

How did COC(=O)c1cc2c(C)nn(-c3ccccc3)c2s1 do in these assays?
CendR NRP1 mod: 31.0*; ARFGAP1 inhibitor: 0.3; V-ATPase pHluor: 1.7; ASAP1 GAP inh: 4.8; Exocytosis inh: 1.6

How did Cc1ccccc1C(=O)N[C@H](C(=O)N1CCC[C@H]1C(=O)NCCc1ccccc1Cl)C(C)C do in these assays?
ARFGAP1 inhibitor: 2.1; ASAP1 GAP inh: -4.1

How did C#CCOCCOCCOCCNc1nc(N2CCN(C(=O)CCCCCCCCCCNC(=O)[C@H]([C@@H](C)CC)n3cc(CCCCN=C(N)N)nn3)CC2)nc(N2CCN(C(=O)CCCCCCCCCCNC(=O)[C@H](CO)n3cc(CCCCCN)nn3)CC2)n1 do in these assays?
CendR NRP1 mod: 28.1*; V-ATPase pHluor: 3.4; Exocytosis inh: -4.9

How did COCCn1c(SCC(=O)c2ccccc2)nc2ccccc2c1=O do in these assays?
CendR NRP1 mod: 1.5; ARFGAP1 inhibitor: -5.7; V-ATPase pHluor: -4.0; ASAP1 GAP inh: 5.4; Exocytosis inh: -0.8

How did N#Cc1ccc(S(=O)(=O)N2CCCc3nc(-c4ccc(Br)cc4)ccc32)cc1 do in these assays?
ARFGAP1 inhibitor: -4.0; ASAP1 GAP inh: -13.5

What do the screens show for `Cc1ccc(NN2C(=O)C=C(c3ccccc3)C2=O)cc1`?
CendR NRP1 mod: -12.1; ARFGAP1 inhibitor: 10.8; ASAP1 GAP inh: 4.4; Exocytosis inh: 67.2*

Results for COc1ccc2c(c1)N(C)/C(=C1/SC(=NCc3ccccc3)N(c3ccccc3)C1=O)S2 ?
CendR NRP1 mod: 26.6*; ARFGAP1 inhibitor: -1.6; V-ATPase pHluor: -0.6; ASAP1 GAP inh: -6.2; Exocytosis inh: -3.1

How did COc1cc2c(cc1OC)C(=O)N1[C@H]3c4ccccc4OC[C@@H]3[C@H](c3ccccc3)[C@]1(C)C(=O)N2 do in these assays?
CendR NRP1 mod: -7.7; ARFGAP1 inhibitor: 9.4; V-ATPase pHluor: 2.2; ASAP1 GAP inh: -1.9; Exocytosis inh: 64.7*

What do the screens show for `C[C@@H]1ON(C)[C@H]2C[C@H]3c4[nH]c5cccc(-c6cccc(F)c6)c5c4CCN3C(=O)[C@@H]12`?
ARFGAP1 inhibitor: 2.3; ASAP1 GAP inh: -2.3

Results for C[C@H]1CN(C(=O)OC(C)(C)C)CCN1c1ccc(N2CC[C@H](O)C2)c(C#N)c1 ?
ARFGAP1 inhibitor: -6.5; ASAP1 GAP inh: -3.4

How did O=C(Nc1ccc(O)cc1)c1ccccc1OCc1ccccc1 do in these assays?
CendR NRP1 mod: -2.0; ARFGAP1 inhibitor: 0.9; V-ATPase pHluor: 1.4; ASAP1 GAP inh: 7.4; Exocytosis inh: -5.1

Results for CCS(=O)(=O)c1nc(S(=O)(=O)c2ccc(Cl)cc2)c(N2CCOCC2)s1 ?
CendR NRP1 mod: 35.0*; ARFGAP1 inhibitor: -7.9; V-ATPase pHluor: -3.0; ASAP1 GAP inh: -9.4; Exocytosis inh: -3.5

What do the screens show for `Cn1c(=O)c(=O)n(C)c2cc(S(=O)(=O)N3CCOCC3)ccc21`?
CendR NRP1 mod: -3.1; ARFGAP1 inhibitor: 2.5; V-ATPase pHluor: -4.2; ASAP1 GAP inh: 4.3; Exocytosis inh: 5.0

Results for CN(C)Cc1ccccc1C(O)(c1ccccc1)c1ccccc1 ?
CendR NRP1 mod: -3.9; ARFGAP1 inhibitor: -9.7; V-ATPase pHluor: 0.1; ASAP1 GAP inh: -10.9; Exocytosis inh: 38.7

Results for Cc1cc2c(cc1C)-c1nnnn1C(N1CCCCC1)C(=O)N2 (configuration not stated) ?
CendR NRP1 mod: 20.7*; ARFGAP1 inhibitor: 1.0; ASAP1 GAP inh: 1.3; Exocytosis inh: 2.0

What do the screens show for `CCCCNC(=O)[C@@H]1CCCN1S(=O)(=O)c1cccc2cccnc12`?
CendR NRP1 mod: 33.0*; ARFGAP1 inhibitor: 10.5; V-ATPase pHluor: 0.0; ASAP1 GAP inh: 8.6; Exocytosis inh: -7.3

What do the screens show for `COc1ccccc1CCn1cnc(-c2cccc(F)c2)c1CC(C)C`?
ARFGAP1 inhibitor: -8.7; ASAP1 GAP inh: -2.2

How did CC(=O)c1c(C)[nH]c(C(=O)OCC(=O)NCc2cccs2)c1C do in these assays?
CendR NRP1 mod: 21.2*; ARFGAP1 inhibitor: -6.1; V-ATPase pHluor: 2.9; ASAP1 GAP inh: -6.7; Exocytosis inh: 5.9

Results for CCN1CCN(C(=S)NC(=O)c2cccc(Br)c2)CC1 ?
CendR NRP1 mod: 43.4*; ARFGAP1 inhibitor: -2.1; V-ATPase pHluor: -5.7; ASAP1 GAP inh: 1.9; Exocytosis inh: -2.1

Results for Cn1cnnc1SCC(=O)Nc1nc(-c2ccccc2)cs1 ?
CendR NRP1 mod: 19.8*; ARFGAP1 inhibitor: 2.1; V-ATPase pHluor: -1.5; ASAP1 GAP inh: -9.7; Exocytosis inh: 0.4

Results for CC(C)N1C(=O)/C(=C\c2nc3ccccc3c(=O)[nH]2)c2ccccc21 ?
CendR NRP1 mod: -12.2; ARFGAP1 inhibitor: -10.3; V-ATPase pHluor: -1.3; ASAP1 GAP inh: -6.1; Exocytosis inh: 97.6*

How did CC(=O)C1=C(c2cccc([N+](=O)[O-])c2)N(C(C)=O)n2c(C)nnc2S1 do in these assays?
CendR NRP1 mod: -13.3; ARFGAP1 inhibitor: -8.2; V-ATPase pHluor: -3.4; ASAP1 GAP inh: 1.0; Exocytosis inh: 55.5*
